KDM4C inh = KDM4C (human) demethylase inhibition | Q9H3R0 | GST-KDM4C 2-372, H3K9me3 peptide, LANCE TR-FRET | inhibition, % at 12.5 µM | 0.15% of 96,000 active;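 active = mean replicate inhibition above about 25%, with at least 55% of replicates also reaching it, limit read from the data, passing the limit was not always enough; inconclusive = only one of those two conditions met; inactive = neither condition met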
Target sequence (Q9H3R0 2-372 limits assumed): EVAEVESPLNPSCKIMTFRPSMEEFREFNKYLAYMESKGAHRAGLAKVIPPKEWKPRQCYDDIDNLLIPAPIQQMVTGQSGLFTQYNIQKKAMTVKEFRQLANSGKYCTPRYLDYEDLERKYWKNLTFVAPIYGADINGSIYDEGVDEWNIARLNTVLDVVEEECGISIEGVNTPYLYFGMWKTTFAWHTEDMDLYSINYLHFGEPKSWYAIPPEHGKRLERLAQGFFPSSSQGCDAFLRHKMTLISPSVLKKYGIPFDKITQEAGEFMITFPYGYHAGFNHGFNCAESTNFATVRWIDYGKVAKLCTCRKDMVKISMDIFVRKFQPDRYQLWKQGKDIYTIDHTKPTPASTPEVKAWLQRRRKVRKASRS
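System – N-terminal GST-fused human GASC-1 (KDM4C) fragment, residues 2-372 · Input – enzyme final amount 10 nM · Technique – LANCE TR-FRET, Eu antibody, ULight-streptavidin, EDTA, ex 340 nm, em 618/671 nm · Medium – HEPES buffer, pH 7.5, plus ascorbate · Incubation – enzyme reaction 30 min, then detection 60 min, both room temperature · Reagent – H3K9me3 peptide with Fe(II)/2OG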
T cruzi growth-1 = blocks T. cruzi growth in NIH3T3 culture; inhibition, % at 8.34 µM; AID 624255; T. cruzi beta-gal in NIH3T3, GalScreen luminescence, 90 h; 5.9% of 77,000 active;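 active = mean inhibition above about 93%, with at least 55% of replicates each passing it, limit read from the data, passing the limit was not always enough; inconclusive = only one of those two conditions holds; inactive = neither condition holds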
IDH1 R132H inh = blocks human IDH1 R132H reductase activity; diaphorase/resazurin fluorescence, 60 min; inhibition, % at 10 µM; 0.18% of 70,000 active; AID 624101; in the data active = inhibition above about 34%; inconclusive = no clear call, values can overlap the other calls; inactive = below about 11%;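 note: 0% = DMSO and 100% = no enzyme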
T cruzi growth-2 = Trypanosoma cruzi proliferation inhibition. shares compounds with T cruzi growth-1. T. cruzi beta-gal in NIH3T3, GalScreen luminescence, 90 h. inhibition, % at 8.35 µM. 72% of 5,600 active. AID 651739;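 active = mean replicate inhibition above about 95% and at least 55% of replicates individually reaching it, limit read from the data; inconclusive = only one of the two criteria is met; inactive = neither criterion is met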
T cruzi growth-3 = blocks T. cruzi growth in NIH3T3 host cells; shares compounds with T cruzi growth-1; 21% of 5,600 active; T. cruzi beta-gal in NIH3T3, GalScreen luminescence, 90 h; inhibition, % at 2.09 µM;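 active = mean inhibition above about 95%, with at least 55% of replicates also reaching it, limit read from the data; inconclusive = meets just one of the two conditions; inactive = meets neither condition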;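 note: plate controls were neutral control median for no effect and positive control median for full effect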
NIH3T3 tox = kills mouse NIH/3T3 fibroblasts. shares compounds with T cruzi growth-1. NIH/3T3 viability, CellTiter-Glo ATP luminescence, 90 h. cytotoxicity (signal decrease), % at 8.35 µM. 14% of 5,600 active. AID 651742;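 active = mean signal decrease across replicates above about 35% based on untreated-well scatter, with enough replicates individually passing, limit read from the data; inconclusive = no rule stated though some were filed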;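 note: 0% = median of neutral control wells and 100% = median of positive control wells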
3T3 cytotox 2 = cytotoxicity in mouse NIH/3T3 fibroblasts; AID 651744; shares compounds with T cruzi growth-1; inhibition, % at 24.9 µM; 56% of 5,600 active; NIH/3T3 viability, CellTiter-Glo ATP luminescence, 90 h;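 active = mean loss of cell viability signal at or above a set limit, and enough replicates individually reaching it; inconclusive = meets only the mean limit or only the replicate share; inactive = meets neither condition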;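 note: 0% = median of neutral control wells and 100% = median of positive control wells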
Starred values were filed as active, the others as inactive; ? = inconclusive; · = no result given. The full list was thinned out, with hits kept by preference.

SMILES	KDM4C inh	T cruzi growth-1	IDH1 R132H inh	T cruzi growth-2	T cruzi growth-3	NIH3T3 tox	3T3 cytotox 2
C[C@@H]1CN([C@H](C)CO)S(=O)(=O)c2ccc(-c3cncnc3)cc2O[C@H]1CN(C)C(=O)C1CC1	0	8	·	·	·	·	·
C[C@@H]1CN([C@@H](C)CO)S(=O)(=O)c2ccc(C3=CCCCC3)cc2O[C@H]1CN(C)C(=O)C1CCC1	2	28	·	·	·	·	·
O=C(CN1C(=O)c2ccccc2S1(=O)=O)Nc1ccc(Br)cc1F	·	·	0	·	·	·	·
C[C@H](CO)N1C[C@H](C)[C@@H](CN(C)Cc2ccncc2)Oc2c(NC(=O)c3ccncc3)cccc2C1=O	0	44	0	·	·	·	·
O=C(c1cccc(F)c1)N1C[C@@H]2[C@H](c3ccccc31)[C@H](CO)N2Cc1cocn1	1	2	·	·	·	·	·
COc1ccccc1NC(=O)N1CCCCN2[C@H](CO)[C@@H](c3ccc(C#Cc4ccccc4)cc3)[C@@H]2C1	-1	49	·	·	·	·	·
CO[C@@H]1CN(C)C(=O)c2cc(NC(=O)C3CCCC3)ccc2OC[C@@H](C)N(C(C)=O)C[C@@H]1C	1	-8	·	·	·	·	·
C[C@@H]1CN([C@@H](C)CO)C(=O)c2cc(NC(=O)Nc3cccc4ccccc34)ccc2O[C@@H](C)CCCCO[C@H]1CN(C)C(=O)Nc1ccccc1	0	-11	·	·	·	·	·
C[C@H]1CCCCO[C@H](CN(C)Cc2ccncc2)[C@@H](C)CN([C@@H](C)CO)C(=O)c2cc(NC(=O)Nc3ccc(C(F)(F)F)cc3)ccc2O1	0	99*	·	100*	93	22	83*
O=C(Nc1ccc2c(c1)[C@@H]1C[C@@H](CC(=O)N3CCc4ccccc4C3)O[C@@H](CO)[C@@H]1O2)c1cccnc1	-1	-45	-1	·	·	·	·
COc1ccc(C#Cc2ccc([C@@H]3[C@H]4CN(C(=O)Nc5ccc(F)cc5)CCCCN4[C@H]3CO)cc2)cc1	-2	1	·	·	·	·	·
O=C(Nc1nccs1)[C@@H]1[C@@H](CO)[C@@H]2Cn3c(ccc(-c4ccncc4)c3=O)[C@@H]2N1CC1CCCC1	0	77	·	·	·	·	·
COc1ccc(CN(C)C[C@@H]2OCCCC[C@@H](C)Oc3ccc(NC(=O)C4CCCCC4)cc3C(=O)N([C@@H](C)CO)C[C@H]2C)cc1	0	89	·	·	·	·	·
Fc1ccccc1CSc1nnc(Cn2cnc3ccccc32)n1-c1ccccc1	·	·	-1	·	·	·	·
COc1ccc(NC(=O)N(C)C[C@H]2Oc3c(NS(=O)(=O)c4cn(C)cn4)cccc3C(=O)N([C@H](C)CO)C[C@@H]2C)cc1	0	76	-1	·	·	·	·
Cc1ccc(S(=O)(=O)Nc2ccc3c(c2)C(=O)N([C@@H](C)CO)C[C@@H](C)[C@@H](CN(C)C(=O)Nc2cccc4ccccc24)OCCCC[C@H](C)O3)cc1	-2	92	·	·	·	·	·
CO[C@@H]1CN(C)C(=O)c2ccc(NC(=O)NC(C)C)cc2OC[C@H](C)N(Cc2ccc(-c3ccccn3)cc2)C[C@@H]1C	-2	·	0	·	·	·	·
C[C@@H]1CN([C@@H](C)CO)C(=O)Cc2cc(NC(=O)Nc3ccc4c(c3)OCO4)ccc2O[C@@H]1CN(C)Cc1ccncc1	1	·	20	·	·	·	·
COc1ccc(-c2ccc3c(c2)[C@@H]2[C@@H](CCN2C(=O)Cc2ccccn2)[C@@H](CO)N3C)cc1	0	?	·	107*	84	-30	-12
C[C@H]1CN([C@@H](C)CO)S(=O)(=O)c2ccc(C#CC3CC3)cc2O[C@@H]1CN(C)Cc1ccccn1	-1	109*	2	91	71	27	80*
C[C@H]1CCCCO[C@H](CN(C)CC2CC2)[C@@H](C)CN([C@@H](C)CO)C(=O)c2cc(NC(=O)C3CCCCC3)ccc2O1	0	102*	·	94	70	-25	-43
C[C@@H]1CN([C@@H](C)CO)C(=O)c2cc(NS(=O)(=O)c3ccc(Cl)cc3)ccc2O[C@@H](C)CCCCO[C@H]1CN(C)S(=O)(=O)c1ccc(F)cc1	0	105*	3	104*	50	-3	1
C[C@@H]1CCCCO[C@@H](CN(C)Cc2ccc(Cl)c(Cl)c2)[C@@H](C)CN([C@@H](C)CO)C(=O)c2cc(NC(=O)Nc3cccc4ccccc34)ccc2O1	0	124*	1	96*	103*	-3	-2
C[C@@H]1CN([C@H](C)CO)S(=O)(=O)c2ccc(C#CC3CC3)cc2O[C@H]1CN(C)Cc1ccccn1	0	110*	-2	76	-3	102*	76*
